We go through 12 molecules from ChEMBL document CHEMBL4043192, “The discovery of IDX21437: Design, synthesis and antiviral evaluation of 2'-α-chloro-2'-β-C-methyl branched uridine pronucleotides as potent liver-targeted HCV polymerase inhibitors” (Bioorg Med Chem Lett, 2017).

By EC50 is commonly meant the concentration that produces a half-maximal response. As usually defined, the CC50 is the concentration that lowers cell viability or growth by half. In general, IC50 refers to the midpoint of a concentration-inhibition curve. The term half-life denotes how long it takes for the measured level to halve.

Data set [1] relates to Hepatitis C virus. Description: Antiviral activity against HCV genotype 1b Con1 expressing NS3 protease infected in human Huh-7 cells assessed as reduction in viral RNA replication after 72 hrs by luciferase reporter gene assay. In kind it is functional, cell-based, Hepacivirus hominis. The following applies: genotype 1b Con1, Huh-7, 72 h.
Data set [2] in a line: Cytotoxicity against human HuH7 cells assessed as reduction in cell viability. In kind it is cell-based, Huh-7.
Data set [3] concerns the target DNA-directed RNA polymerase, mitochondrial (Homo sapiens, UniProt O00411). Description: Inhibition of human mitochondrial RNA polymerase. In short, it runs like this: (§1)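 Biochemical enzyme inhibition assays across a panel of polymerases. IC50 was derived from percent inhibition versus concentration data.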
The subject of data set [4] is Hepatitis C virus subtype 1b. Description: Selectivity ratio of IC50 for HCV genotype 1b NS5B RNA dependent RNA polymerase S282T mutant to IC50 for wild-type HCV genotype 1b NS5B RNA dependent RNA polymerase.
Data set [5] is described as follows: Inhibition of HCV genotype 4a NS5B RNA dependent RNA polymerase assessed as reduction in [33P]-labeled nucleotide incorporation in to RNA template after 2 hrs by liquid scintillation counting method. Also noted: species or system Hepatitis C virus subtype 4a. In short, it runs like this:
as §1

The nature of data set [6]: Inhibition of HCV genotype 1a NS5B RNA dependent RNA polymerase assessed as reduction in [33P]-labeled nucleotide incorporation in to RNA template after 2 hrs by liquid scintillation counting method. Also noted: species or system Hepatitis C virus subtype 1a. In short, it runs like this: as §1
Data set [7] is described as follows: Inhibition of HCV genotype 6a NS5B RNA dependent RNA polymerase assessed as reduction in [33P]-labeled nucleotide incorporation in to RNA template after 2 hrs by liquid scintillation counting method. Also noted: species or system Hepatitis C virus subtype 6a. In short, it runs like this:
as §1

A short description of data set [8]: Half life in human hepatocytes. The class given is ADME, cell-based, Hepatocyte.
For data set [9], the target named is RNA-directed RNA polymerase (Hepacivirus hominis, UniProt O39930, S282T). Description: Inhibition of HCV genotype 1b NS5B RNA dependent RNA polymerase S282T mutant. Also noted: species or system Hepatitis C virus subtype 1b.
The target of another data set is DNA polymerase beta (Homo sapiens, UniProt P06746). Kind of data set: Inhibition of human DNA polymerase beta. In short, it runs like this:
as §1

A short description of data set [10]: Inhibition of human DNA polymerase gamma. A digest of the protocol: as §1
The target in data set [11] is T1, DNA polymerase alpha catalytic subunit (Homo sapiens, UniProt P09884).
T1 sequence (P09884 whole entry): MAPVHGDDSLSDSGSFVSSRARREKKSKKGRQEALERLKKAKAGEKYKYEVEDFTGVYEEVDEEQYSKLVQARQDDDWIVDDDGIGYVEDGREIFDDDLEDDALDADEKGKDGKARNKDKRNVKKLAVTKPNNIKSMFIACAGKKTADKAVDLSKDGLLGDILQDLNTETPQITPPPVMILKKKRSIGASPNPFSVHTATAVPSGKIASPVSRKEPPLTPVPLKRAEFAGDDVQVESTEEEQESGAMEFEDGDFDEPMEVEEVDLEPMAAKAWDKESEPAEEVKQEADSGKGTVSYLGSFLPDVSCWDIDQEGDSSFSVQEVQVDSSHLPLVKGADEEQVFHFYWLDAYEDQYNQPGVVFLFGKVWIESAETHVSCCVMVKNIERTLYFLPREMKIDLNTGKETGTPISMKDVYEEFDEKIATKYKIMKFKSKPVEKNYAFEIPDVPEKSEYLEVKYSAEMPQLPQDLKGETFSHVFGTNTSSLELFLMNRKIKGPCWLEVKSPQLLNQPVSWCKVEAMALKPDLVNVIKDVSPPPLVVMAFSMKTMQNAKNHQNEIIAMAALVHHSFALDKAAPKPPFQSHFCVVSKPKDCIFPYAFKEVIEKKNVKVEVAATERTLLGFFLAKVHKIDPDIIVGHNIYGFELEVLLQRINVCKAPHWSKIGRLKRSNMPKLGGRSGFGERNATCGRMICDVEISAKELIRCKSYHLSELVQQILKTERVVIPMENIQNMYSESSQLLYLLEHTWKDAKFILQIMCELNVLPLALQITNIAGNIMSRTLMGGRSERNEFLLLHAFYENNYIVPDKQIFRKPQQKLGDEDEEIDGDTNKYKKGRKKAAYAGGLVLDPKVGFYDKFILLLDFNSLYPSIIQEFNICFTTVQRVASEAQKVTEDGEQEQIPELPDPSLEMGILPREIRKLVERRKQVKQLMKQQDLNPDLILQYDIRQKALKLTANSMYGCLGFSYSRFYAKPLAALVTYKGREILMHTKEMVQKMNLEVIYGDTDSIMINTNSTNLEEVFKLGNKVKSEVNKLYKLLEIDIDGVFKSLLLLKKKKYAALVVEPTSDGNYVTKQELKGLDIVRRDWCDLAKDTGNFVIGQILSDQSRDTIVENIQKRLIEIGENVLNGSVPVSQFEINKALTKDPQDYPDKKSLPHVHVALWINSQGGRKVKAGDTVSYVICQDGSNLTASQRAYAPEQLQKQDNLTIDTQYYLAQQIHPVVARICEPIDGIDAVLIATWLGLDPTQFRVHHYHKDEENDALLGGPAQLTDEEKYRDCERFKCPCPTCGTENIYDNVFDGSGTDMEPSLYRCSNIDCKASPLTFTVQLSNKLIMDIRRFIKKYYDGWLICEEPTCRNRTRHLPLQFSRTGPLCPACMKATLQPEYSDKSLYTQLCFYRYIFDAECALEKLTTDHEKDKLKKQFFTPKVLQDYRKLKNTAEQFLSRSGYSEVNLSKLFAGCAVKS
Kind of data set: Inhibition of human DNA polymerase alpha. In short, it runs like this:
as §1

The nature of data set [12]: Inhibition of HCV genotype 3a NS5B RNA dependent RNA polymerase assessed as reduction in [33P]-labeled nucleotide incorporation in to RNA template after 2 hrs by liquid scintillation counting method. Also noted: species or system Hepatitis C virus subtype 3a. A digest of the protocol: as §1
Data set [13] can be described thus: Inhibition of HCV genotype 2a NS5B RNA dependent RNA polymerase assessed as reduction in [33P]-labeled nucleotide incorporation in to RNA template after 2 hrs by liquid scintillation counting method. Also noted: species or system Hepatitis C virus subtype 2a. In short, it runs like this:
as §1

Data set [14] can be described thus: Inhibition of human RNA polymerase 2. A digest of the protocol: as §1
The nature of data set [15]: Inhibition of HCV genotype 5a NS5B RNA dependent RNA polymerase assessed as reduction in [33P]-labeled nucleotide incorporation in to RNA template after 2 hrs by liquid scintillation counting method. Also noted: species or system Hepatitis C virus subtype 5a. A digest of the protocol: as §1
Data set [16] is described as follows: Inhibition of wild-type HCV genotype 1b NS5B RNA dependent RNA polymerase. Also noted: species or system Hepatitis C virus subtype 1b. In short, it runs like this:
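Biochemical assay using wild-type genotype 1b HCV NS5B polymerase. IC50 was derived from percent inhibition versus concentration data.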

The nature of data set [17]: Selectivity index, ratio of CC50 for human Huh-7 cells to EC50 for HCV genotype 1b Con1 expressing NS3 protease. In short, it runs like this:
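Selectivity index = CC50/EC50. EC50 from a luciferase-read Con1 subgenomic replicon assay in Huh-7 (GS4.1) cells.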

For a further data set, the system named is Plasma. Kind of data set: Dose normalized AUC (0 to 24 hrs) in mouse plasma assessed as 2'-C-MeU level at 10 mg/kg, po administered as single dose. In kind it is ADME, organism-based. The following applies: in vivo. A digest of the protocol:
(§2)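 Mice given a single oral 10 mg/kg dose. Triphosphate measured in liver and parent nucleoside in plasma. AUC expressed as dose-normalized AUC (AUC per mg/kg).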

For the next data set, the system named is Liver. Kind of data set: Dose normalized AUC (0 to 24 hrs) in mouse liver assessed as 2'-C-MeUTP level at 10 mg/kg, po administered as single dose. The class given is ADME, organism-based. The following applies: in vivo. In short, it runs like this:
as §2

For data set [18], the system named is Hepatitis C virus. Description: Antiviral activity against HCV genotype 1b Con1 infected in human Huh-7 cells over-expressing CES1. The class given is functional, cell-based, Hepacivirus hominis. The following applies: genotype 1b Con1, Huh-7. In short, it runs like this: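 Transient HCV replicon assay in cells transfected to overexpress CES1; EC50 from inhibition versus concentration data.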

The next data set deals with Cytochrome P450 3A4 (Homo sapiens, UniProt P08684). Description: Drug metabolism assessed as CYP3A4 (unknown origin)-mediated (R)-2-((R)-(((2R,3R,4R,5R)-4-chloro-5-(2,4-dioxo-3,4-dihydropyrimidin-1(2H)-yl)-3-hydroxy-4-methyltetrahydrofuran-2-yl)methoxy)(phenoxy)phosphorylamino)propanoic acid metabolite formation. The class given is ADME.
In a further data set the target is Cytochrome P450 3A5 (Homo sapiens, UniProt P20815). Description: Drug metabolism assessed as CYP3A5 (unknown origin)-mediated (R)-2-((R)-(((2R,3R,4R,5R)-4-chloro-5-(2,4-dioxo-3,4-dihydropyrimidin-1(2H)-yl)-3-hydroxy-4-methyltetrahydrofuran-2-yl)methoxy)(phenoxy)phosphorylamino)propanoic acid metabolite formation. In kind it is ADME.

SMILES strings stand for the structures. Bounds are passed on as bounds.

RNA-directed RNA polymerase, sequence (O39930 entry or part of it S282T): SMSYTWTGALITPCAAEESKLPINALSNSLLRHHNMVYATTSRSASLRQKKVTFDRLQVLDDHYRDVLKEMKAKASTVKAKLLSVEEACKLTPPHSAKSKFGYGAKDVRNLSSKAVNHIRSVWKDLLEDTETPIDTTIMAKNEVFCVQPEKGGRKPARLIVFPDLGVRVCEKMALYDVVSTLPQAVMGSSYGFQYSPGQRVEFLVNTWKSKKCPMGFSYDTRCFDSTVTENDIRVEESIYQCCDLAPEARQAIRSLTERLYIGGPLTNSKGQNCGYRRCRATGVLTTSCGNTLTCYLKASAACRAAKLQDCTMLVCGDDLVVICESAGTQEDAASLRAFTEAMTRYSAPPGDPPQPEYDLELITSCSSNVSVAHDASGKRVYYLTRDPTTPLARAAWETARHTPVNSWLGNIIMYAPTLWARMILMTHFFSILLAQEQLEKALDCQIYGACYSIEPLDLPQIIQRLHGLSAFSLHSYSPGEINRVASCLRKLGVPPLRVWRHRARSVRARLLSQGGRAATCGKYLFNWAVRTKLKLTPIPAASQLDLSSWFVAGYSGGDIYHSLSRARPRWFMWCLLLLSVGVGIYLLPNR
Cytochrome P450 3A5, sequence (P20815 whole entry): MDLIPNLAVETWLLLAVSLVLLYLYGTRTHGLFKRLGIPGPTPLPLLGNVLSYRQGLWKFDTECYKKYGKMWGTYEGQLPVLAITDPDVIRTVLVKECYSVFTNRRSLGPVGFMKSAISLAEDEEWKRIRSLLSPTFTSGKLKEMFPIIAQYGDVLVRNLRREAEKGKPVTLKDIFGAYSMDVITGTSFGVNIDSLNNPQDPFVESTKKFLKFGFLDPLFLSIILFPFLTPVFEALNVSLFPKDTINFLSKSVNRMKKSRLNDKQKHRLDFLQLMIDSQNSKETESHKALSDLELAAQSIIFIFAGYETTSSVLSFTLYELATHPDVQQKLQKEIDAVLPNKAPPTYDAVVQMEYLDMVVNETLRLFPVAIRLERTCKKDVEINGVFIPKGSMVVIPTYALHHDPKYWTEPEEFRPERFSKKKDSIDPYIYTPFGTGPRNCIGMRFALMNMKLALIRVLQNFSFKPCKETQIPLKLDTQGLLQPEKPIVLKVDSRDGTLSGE
DNA-directed RNA polymerase, mitochondrial, sequence (O00411 whole entry): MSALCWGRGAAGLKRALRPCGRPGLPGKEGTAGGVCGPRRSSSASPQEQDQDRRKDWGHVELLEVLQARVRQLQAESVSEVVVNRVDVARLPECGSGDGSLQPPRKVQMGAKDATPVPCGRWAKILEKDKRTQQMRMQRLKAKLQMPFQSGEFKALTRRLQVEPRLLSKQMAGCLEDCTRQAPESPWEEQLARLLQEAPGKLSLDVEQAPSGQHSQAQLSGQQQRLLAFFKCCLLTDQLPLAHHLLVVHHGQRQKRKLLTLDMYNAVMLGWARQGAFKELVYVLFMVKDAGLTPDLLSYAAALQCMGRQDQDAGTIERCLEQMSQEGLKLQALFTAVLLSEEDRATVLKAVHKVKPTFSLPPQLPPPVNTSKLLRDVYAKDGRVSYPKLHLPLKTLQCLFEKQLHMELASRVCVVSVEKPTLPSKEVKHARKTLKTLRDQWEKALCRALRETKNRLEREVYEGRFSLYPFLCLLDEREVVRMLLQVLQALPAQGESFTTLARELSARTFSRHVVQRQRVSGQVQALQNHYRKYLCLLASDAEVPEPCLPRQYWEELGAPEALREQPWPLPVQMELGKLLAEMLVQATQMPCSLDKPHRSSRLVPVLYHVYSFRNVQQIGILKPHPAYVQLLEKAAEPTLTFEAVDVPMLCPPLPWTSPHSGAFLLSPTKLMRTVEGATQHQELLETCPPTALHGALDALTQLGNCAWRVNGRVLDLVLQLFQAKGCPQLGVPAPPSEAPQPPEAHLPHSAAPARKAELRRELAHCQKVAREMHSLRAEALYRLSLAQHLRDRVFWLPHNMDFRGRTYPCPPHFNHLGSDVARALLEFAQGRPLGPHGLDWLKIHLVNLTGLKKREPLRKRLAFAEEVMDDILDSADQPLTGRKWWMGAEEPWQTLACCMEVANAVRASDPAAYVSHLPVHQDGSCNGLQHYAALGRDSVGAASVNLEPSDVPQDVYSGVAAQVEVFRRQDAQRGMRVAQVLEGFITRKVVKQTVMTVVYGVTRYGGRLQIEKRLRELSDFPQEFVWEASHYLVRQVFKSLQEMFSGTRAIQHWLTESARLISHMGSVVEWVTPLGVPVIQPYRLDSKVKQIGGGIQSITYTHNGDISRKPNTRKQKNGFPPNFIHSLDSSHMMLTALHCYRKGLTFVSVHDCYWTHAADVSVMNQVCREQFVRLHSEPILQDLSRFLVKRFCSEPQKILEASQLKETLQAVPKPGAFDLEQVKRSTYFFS
Cytochrome P450 3A4, sequence (P08684 whole entry): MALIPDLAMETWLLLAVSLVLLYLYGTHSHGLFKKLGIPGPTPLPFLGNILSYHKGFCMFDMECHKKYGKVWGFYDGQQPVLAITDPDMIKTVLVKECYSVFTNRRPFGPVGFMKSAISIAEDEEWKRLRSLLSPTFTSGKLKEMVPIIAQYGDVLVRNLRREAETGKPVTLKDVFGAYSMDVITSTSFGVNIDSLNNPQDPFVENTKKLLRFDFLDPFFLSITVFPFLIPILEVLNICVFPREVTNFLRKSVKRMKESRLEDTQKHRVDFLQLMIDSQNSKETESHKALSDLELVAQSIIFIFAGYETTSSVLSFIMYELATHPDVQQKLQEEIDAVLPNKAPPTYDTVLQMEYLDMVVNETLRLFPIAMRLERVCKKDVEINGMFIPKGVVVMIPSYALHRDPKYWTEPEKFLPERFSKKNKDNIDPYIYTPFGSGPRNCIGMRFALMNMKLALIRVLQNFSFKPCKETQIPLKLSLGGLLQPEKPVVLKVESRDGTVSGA

Consider `C[C@@]1(O)[C@H](O)[C@@H](CO)O[C@H]1n1ccc(=O)[nH]c1=O`, for which the EC50 in the data set with Hepatitis C virus [1] came to 30 µM. The 50% cytotoxic concentration (CC50) in data set [2] is greater than 100 µM.
With `C[C@@]1(Cl)[C@H](O)[C@@H](COP(=O)(O)OP(=O)(O)OP(=O)(O)O)O[C@H]1n1ccc(=O)[nH]c1=O` [4A-TP], the half-maximal inhibitory concentration (IC50) is greater than 500 µM in [3]; 0.15 µM in data set [5]; 0.14 µM in [6]; 0.1 µM in data set [7]; 0.944 µM in data set [9]; greater than 500 µM against DNA polymerase beta. The IC50 was 95 µM in data set [10]; greater than 500 µM in data set [11]; 0.16 µM in data set [12]; 0.25 µM in data set [13]; greater than 500 µM in data set [14]; 0.23 µM in data set [15]. Further, the IC50 in data set [16] was determined as 0.154 µM. Besides, in data set [4], the Ratio IC50 was 6.1. The half-life in data set [8] was greater than 18 h.
`C[C@@]1(F)[C@H](O)[C@@H](COP(=O)(O)OP(=O)(O)OP(=O)(O)O)O[C@H]1n1ccc(=O)[nH]c1=O` [GS-461203]: the Ratio IC50 in data set [4] turned out to be 7.7. The IC50 in [9] was 0.606 µM; in [16], 0.079 µM.
As to `C[C@@]1(F)[C@H](O)[C@@H](CO)O[C@H]1n1ccc(=O)[nH]c1=O`, the EC50 in the data set on Hepatitis C virus [1] was 50 µM. The CC50 in data set [2] was greater than 100 µM.
On the same counts, the results for `C[C@@]1(Cl)[C@H](O)[C@@H](CO)O[C@H]1n1ccc(=O)[nH]c1=O` are 57 µM and greater than 100 µM.
As to `CC(C)OC(=O)[C@H](C)N[P@](=O)(OC[C@H]1O[C@@H](n2ccc(=O)[nH]c2=O)[C@](C)(F)[C@@H]1O)Oc1ccccc1` [SOFOSBUVIR], the “Ratio CC50/EC50” value in data set [17] was greater than 352. Further, the 50% effective concentration (EC50) in the data set on Hepatitis C virus [1] turned out to be 0.284 µM; in the data set on Hepatitis C virus [18], 0.552 µM. Also, the AUC/dose amounted to 330 pmol·h/mL with Plasma and 310 pmol·h/g in the data set with Liver.
Regarding `CC(C)OC(=O)[C@@H](C)N[P@@](=O)(OC[C@H]1O[C@@H](n2ccc(=O)[nH]c2=O)[C@](C)(Cl)[C@@H]1O)Oc1ccccc1` [UPRIFOSBUVIR], the Drug metabolism result on Cytochrome P450 3A4 and on Cytochrome P450 3A5 was “Metabolite_Detected” throughout. Moreover, the “Ratio CC50/EC50” value in data set [17] is listed as greater than 2. Further, the concentration for a half-maximal effect (EC50) came out at 56.8 µM in the data set on Hepatitis C virus [1] and 0.323 µM in the data set on Hepatitis C virus [18]. The AUC/dose was determined as 1400 pmol·h/mL in the data set with Plasma and 6200 pmol·h/g with Liver.
For the molecule `C[C@@]1(O)[C@H](O)[C@@H](COP(=O)(O)OP(=O)(O)OP(=O)(O)O)O[C@H]1n1ccc(=O)[nH]c1=O`, in data set [16], half-maximal inhibition (IC50) required 0.081 µM.
With `CC(C)OC(=O)[C@@H](C)N[P@]1(=O)OC[C@H]2O[C@@H](n3ccc(=O)[nH]c3=O)[C@](C)(Cl)[C@@H]2O1`, in data set [17], the “Ratio CC50/EC50” value was greater than 2. Moreover, the EC50 with Hepatitis C virus [1] was determined as 42.3 µM. Moreover, the results for the AUC/dose with Plasma and with Liver were 910 pmol·h/mL and 7500 pmol·h/g, respectively.
The corresponding values for `CC(C)OC(=O)[C@H](C)N[P@]1(=O)OC[C@H]2O[C@@H](n3ccc(=O)[nH]c3=O)[C@](C)(Cl)[C@@H]2O1` are greater than 197, 0.508 µM, 570 pmol·h/mL and 21 pmol·h/g.
For the molecule `CC(C)OC(=O)[C@H](C)N[P@@](=O)(OC[C@H]1O[C@@H](n2ccc(=O)[nH]c2=O)[C@](C)(F)[C@@H]1O)Oc1ccccc1`, the “Ratio CC50/EC50” value in data set [17] is given as greater than 48. Also, in the data set with Hepatitis C virus [1], the EC50 is 2.08 µM. Moreover, the values for the AUC/dose in the data set with Plasma and in the data set with Liver were 320 pmol·h/mL and 310 pmol·h/g, respectively.
The corresponding values for `CC(C)OC(=O)[C@H](C)N[P@@](=O)(OC[C@H]1O[C@@H](n2ccc(=O)[nH]c2=O)[C@](C)(Cl)[C@@H]1O)Oc1ccccc1` are greater than 105, 0.953 µM, 970 pmol·h/mL and 840 pmol·h/g.
